Measurements reported in ChEMBL document CHEMBL1156942, “Inhibitors of hepatitis C virus polymerase: synthesis and characterization of novel 2-oxy-6-fluoro-N-((S)-1-hydroxy-3-phenylpropan-2-yl)-benzamides” (Bioorg Med Chem Lett, 2010).
pIC50: −log10 of the molar value. The source made the active and inactive calls. No cut-off for these calls is given here.

test system: Hepatitis C virus genotype 2; assay: Inhibition of HCV genotype 2 NS5B polymerase up to 200 uM; settings: not given

SMILES | inhibition
CCCCN(C)C(=O)c1c(F)cccc1OCC(=O)N[C@H](CO)Cc1ccccc1 | inactive

test system: Hepatitis C virus; assay: Selectivity ratio of IC50 for HCV Con1 NS5B polymerase C316Y mutant to IC50 for HCV 1b Con1 NS5B polymerase; format: functional, Hepacivirus hominis, isolate Con1; settings: not given

SMILES | Ratio IC50
CCCCN(C)C(=O)c1c(F)cccc1OCC(=O)N[C@H](CO)Cc1ccccc1 | 100

test system: Hepatitis C virus; assay: Selectivity ratio of IC50 for HCV Con1 NS5B polymerase M414T mutant to IC50 for HCV 1b Con1 NS5B polymerase; format: functional, Hepacivirus hominis, isolate Con1; settings: not given

SMILES | Ratio IC50
CCCCN(C)C(=O)c1c(F)cccc1OCC(=O)N[C@H](CO)Cc1ccccc1 | 10

test system: Hepatitis C virus; assay: Selectivity ratio of IC50 for HCV Con1 NS5B polymerase G554D mutant to IC50 for HCV 1b Con1 NS5B polymerase; format: functional, Hepacivirus hominis, isolate Con1; settings: not given

SMILES | Ratio IC50
CCCCN(C)C(=O)c1c(F)cccc1OCC(=O)N[C@H](CO)Cc1ccccc1 | 150

test system: Hepatitis C virus; assay: Inhibition of HCV Con1 NS5B polymerase M414T mutant; format: functional, Hepacivirus hominis; settings: isolate Con1
Summary of the method: (§1)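 Mutant Con1 NS5B (Δ21) at 30 nM was run in a de novo initiation assay with 100 nM heteropolymer RNA template and 0.25 mM trinucleotide initiator. Incubation: RT, 2 h, stopped with EDTA. Read-out: filter-bound label. IC50 from 10 twofold dilutions in duplicate; means of duplicates on two weighings.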

SMILES | pIC50
CNC(=O)c1c(-c2ccc(F)cc2)oc2cc(N(CCO)S(C)(=O)=O)c(C3CC3)cc12 [NESBUVIR] | 7.22
CC(C)(C)CC[C@@]1(C)CC(C2=NS(=O)(=O)c3cc(NS(C)(=O)=O)ccc3N2)=C(O)c2ccccc21 | 8.40
CCCCN(C)C(=O)c1c(F)cccc1OCC(=O)N[C@H](CO)Cc1ccccc1 | 5.00

test system: Hepatitis C virus; assay: Inhibition of HCV Con1 NS5B polymerase; format: functional, Hepatitis C virus (isolate Con1); settings: 1b
Summary of the method: (§2)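 The buffer is 20 mM HEPES pH 7.3, 7.5 mM DTT, 10 mM MgCl2, 60 mM NaCl, RNasin, BSA, GTP/ATP/UTP, and CTP supplemented to 20 nM. It uses 100 nM heteropolymer RNA template and 0.25 mM trinucleotide initiator. Incubation is 2 h at room temperature, then stopped with EDTA, and filter-bound label is counted. IC50 comes from 10 twofold dilutions in duplicate, averaged over two separate weighings.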

SMILES | pIC50
CC(C)(C)CCNC(=O)c1c(F)cccc1OCC(=O)N[C@H](CO)Cc1ccccc1 | < 4.70
CCCN(C)C(=O)c1c(F)cccc1OCC(=O)N[C@H](CO)Cc1ccccc1 | 5.22
CCCN(CC1CC1)C(=O)c1c(F)cccc1OCC(=O)N[C@H](CO)Cc1ccccc1 | 5.59
COC[C@@H]1CCCN1C(=O)c1c(F)cccc1OCC(=O)N[C@H](CO)Cc1ccccc1 | 5.11
O=C(COc1cccc(F)c1C(=O)NCCC1=CCCCC1)N[C@H](CO)Cc1ccccc1 | 5.37
COC[C@H]1CCCN1C(=O)c1c(F)cccc1OCC(=O)N[C@H](CO)Cc1ccccc1 | 4.70
O=C(COc1cccc(F)c1C(=O)NCCC1CCCCC1)N[C@H](CO)Cc1ccccc1 | < 4.70
O=C(COc1cccc(F)c1C(=O)N1CCC(c2ccccc2)C1)N[C@H](CO)Cc1ccccc1 (stereo partly specified) | 5.00
O=C(COc1cccc(F)c1C(=O)N1CCCCC1)N[C@H](CO)Cc1ccccc1 | < 4.70
C=CCN(CC=C)C(=O)c1c(F)cccc1OCC(=O)N[C@H](CO)Cc1ccccc1 | 5.66
CCCN(CCC)C(=O)c1c(F)cccc1OCC(=O)N[C@H](CO)Cc1ccccc1 | 5.57
CC(C)CCNC(=O)c1c(F)cccc1OCC(=O)N[C@H](CO)Cc1ccccc1 | < 4.70
O=C(COc1cccc(F)c1C(=O)N1CCCCCC1)N[C@H](CO)Cc1ccccc1 | 5.59
O=C(COc1cccc(F)c1C(=O)N[C@H](CO)Cc1ccccc1)NCCC1=CCCCC1 | < 4.70
CCN(CC)C(=O)c1c(F)cccc1OCC(=O)N[C@H](CO)Cc1ccccc1 | 5.22
CC(C)CCN(C)C(=O)c1c(F)cccc1OCC(=O)N[C@H](CO)Cc1ccccc1 | 6.33
O=C(COc1cccc(F)c1C(=O)N1CCCC1c1cccc(Cl)c1)N[C@H](CO)Cc1ccccc1 (stereo partly specified) | 5.72
O=C(COc1cccc(F)c1C(=O)N1CCCC1Cc1ccccn1)N[C@H](CO)Cc1ccccc1 (stereo partly specified) | < 4.70
O=C(COc1cccc(F)c1C(=O)NCCC1=CCCCC1)N[C@@H](CO)Cc1ccccc1 | < 4.70
COC(=O)[C@H](c1ccccc1)N(C)C(=O)c1c(F)cccc1OCC(=O)N[C@H](CO)Cc1ccccc1 | 5.34
CCCN(CC)C(=O)c1c(F)cccc1OCC(=O)N[C@H](CO)Cc1ccccc1 | 5.64
CCCCN(CC)C(=O)c1c(F)cccc1OCC(=O)N[C@H](CO)Cc1ccccc1 | 6.33
COC(=O)[C@@H](Cc1ccccc1)N(C)C(=O)c1c(F)cccc1OCC(=O)N[C@H](CO)Cc1ccccc1 | 5.37
CCN(C(=O)c1c(F)cccc1OCC(=O)N[C@H](CO)Cc1ccccc1)C(C)C | 5.15
CCN(CCOC)C(=O)c1c(F)cccc1OCC(=O)N[C@H](CO)Cc1ccccc1 | 5.10

Next, values leading:

pIC50 | SMILES
< 4.70 | COCCNC(=O)c1c(F)cccc1OCC(=O)N[C@H](CO)Cc1ccccc1
< 4.70 | CCCCNC(=O)c1c(F)cccc1OCC(=O)N[C@H](CO)Cc1ccccc1
5.64 | CC1CCN(C(=O)c2c(F)cccc2OCC(=O)N[C@H](CO)Cc2ccccc2)CC1
< 4.70 | C[S+]([O-])CCNC(=O)c1c(F)cccc1OCC(=O)N[C@H](CO)Cc1ccccc1 (stereo partly specified)
< 4.70 | COC[C@H](Cc1ccccc1)NC(=O)COc1cccc(F)c1C(=O)NCCC1=CCCCC1
< 4.70 | CCOCCN(CCOCC)C(=O)c1c(F)cccc1OCC(=O)N[C@H](CO)Cc1ccccc1
< 4.70 | CCOc1cc(CCNC(=O)c2c(F)cccc2OCC(=O)N[C@H](CO)Cc2ccccc2)ccc1OC
5.40 | O=C(COc1cccc(F)c1C(=O)N1CCCC1C1CCCCC1)N[C@H](CO)Cc1ccccc1 (stereo partly specified)
4.77 | CCCN(CCOC)C(=O)c1c(F)cccc1OCC(=O)N[C@H](CO)Cc1ccccc1
6.37 | C[C@H](c1ccccc1)N(C)C(=O)c1c(F)cccc1OCC(=O)N[C@H](CO)Cc1ccccc1
4.70 | CN(CCc1ccccc1)C(=O)c1c(F)cccc1OCC(=O)N[C@H](CO)Cc1ccccc1
5.22 | COCCN(C(=O)c1c(F)cccc1OCC(=O)N[C@H](CO)Cc1ccccc1)C(C)C
< 4.70 | O=C(COc1cccc(F)c1C(=O)N1CCCC1)N[C@H](CO)Cc1ccccc1
< 4.70 | O=C(COc1cccc(F)c1C(=O)NCCCCO)N[C@H](CO)Cc1ccccc1
< 4.70 | O=C(COc1cccc(F)c1C(=O)NCCc1ccccc1)N[C@H](CO)Cc1ccccc1

test system: Hepatitis C virus; assay: Inhibition of HCV Con1 NS5B polymerase G554D mutant; format: functional, Hepacivirus hominis; settings: isolate Con1; summary of the method: as §1

SMILES | pIC50
CNC(=O)c1c(-c2ccc(F)cc2)oc2cc(N(CCO)S(C)(=O)=O)c(C3CC3)cc12 [NESBUVIR] | 7.30
CC(C)(C)CC[C@@]1(C)CC(C2=NS(=O)(=O)c3cc(NS(C)(=O)=O)ccc3N2)=C(O)c2ccccc21 | 6.52
CCCCN(C)C(=O)c1c(F)cccc1OCC(=O)N[C@H](CO)Cc1ccccc1 | 3.92

test system: Hepatitis C virus; assay: Inhibition of HCV Con1 NS5B polymerase C316Y mutant; format: functional, Hepacivirus hominis; settings: isolate Con1; summary of the method: as §1

SMILES | pIC50
CNC(=O)c1c(-c2ccc(F)cc2)oc2cc(N(CCO)S(C)(=O)=O)c(C3CC3)cc12 [NESBUVIR] | 5.70
CC(C)(C)CC[C@@]1(C)CC(C2=NS(=O)(=O)c3cc(NS(C)(=O)=O)ccc3N2)=C(O)c2ccccc21 | 8.10
CCCCN(C)C(=O)c1c(F)cccc1OCC(=O)N[C@H](CO)Cc1ccccc1 | 4.05

test system: Hepatitis C virus; assay: Inhibition of HCV Con1 NS5B polymerase C316N mutant; format: functional, Hepacivirus hominis; settings: isolate Con1; summary of the method: as §1

SMILES | pIC50
CNC(=O)c1c(-c2ccc(F)cc2)oc2cc(N(CCO)S(C)(=O)=O)c(C3CC3)cc12 [NESBUVIR] | 6.92
CC(C)(C)CC[C@@]1(C)CC(C2=NS(=O)(=O)c3cc(NS(C)(=O)=O)ccc3N2)=C(O)c2ccccc21 | 8.40
CCCCN(C)C(=O)c1c(F)cccc1OCC(=O)N[C@H](CO)Cc1ccccc1 | 6.05

test system: Hepatitis C virus; assay: Inhibition of HCV 1a NS5B polymerase; format: functional, Hepatitis C virus subtype 1a; settings: not given; summary of the method: as §2

SMILES | pIC50
CNC(=O)c1c(-c2ccc(F)cc2)oc2cc(N(CCO)S(C)(=O)=O)c(C3CC3)cc12 [NESBUVIR] | 7.40
CC(C)(C)CC[C@@]1(C)CC(C2=NS(=O)(=O)c3cc(NS(C)(=O)=O)ccc3N2)=C(O)c2ccccc21 | 8.52
CCCCN(C)C(=O)c1c(F)cccc1OCC(=O)N[C@H](CO)Cc1ccccc1 | 4.37

test system: Hepatitis C virus genotype 3; assay: Inhibition of HCV genotype 3 NS5B polymerase up to 200 uM; settings: not given

SMILES | inhibition
CCCCN(C)C(=O)c1c(F)cccc1OCC(=O)N[C@H](CO)Cc1ccccc1 | inactive

test system: Hepatitis C virus genotype 4; assay: Inhibition of HCV genotype 4 NS5B polymerase up to 200 uM; settings: not given

SMILES | inhibition
CCCCN(C)C(=O)c1c(F)cccc1OCC(=O)N[C@H](CO)Cc1ccccc1 | inactive
